Key:
[1] = system: Hepatitis C virus; test: Antiviral activity against Hepatitis C virus infected in human Huh7ET cells assessed as inhibition of dicistronic viral RNA replication after 72 hrs by luciferase reporter gene assay; assay type: functional, organism-based, Hepacivirus hominis; conditions: Huh-7, 72 h
Procedure, shortened: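 HCV replicon Huh 7 ET cells seeded 5000/well in DMEM without G418 overnight; compounds dissolved in DMSO, diluted in DMEM, dose-response. After 72 h, replicon-derived luciferase read by Steady-Glo. Mean of four replicates; EC50 = concentration inhibiting HCV RNA replication by 50%.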

[2] = Cytotoxicity against human Huh7ET cells by CytoTox-one cell proliferation assay; assay type: cell-based; conditions: Huh-7
Procedure, shortened: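 Parallel plate of replicon Huh 7 ET cells (5000/well, DMEM without G418), compounds from DMSO stocks diluted in DMEM, 72 h. Viability by tetrazolium-based CytoTox-1 proliferation assay. Mean of four replicates; IC50 = concentration decreasing cell viability by 50%.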

[3] = Selectivity index, ratio of IC50 for human Huh7ET cells to EC50 for Hepatitis C virus; assay type: toxicity, cell-based, Huh-7; conditions: read-out: Ratio IC50/EC50
Procedure, shortened: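 SI taken as IC50 (CytoTox-1 viability, Huh 7 ET replicon cells, 72 h) divided by EC50 (replicon luciferase, same cells and exposure); each from four-replicate averages.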

SMILES	EC50 [1] [µM]	IC50 [2] [µM]	selectivity ratio [3]
CN(c1cc2ncc(=O)[nH]c2cc1Nc1nc(C(F)(F)F)cs1)C1CCCCC1	8.12	37.4	4.6
CN(c1cc2ncc(=O)[nH]c2cc1N1CC(=O)N(c2ccccc2)C1=S)C1CCCCC1	2.21	2.99	1.4
CN(c1cc2ncc(=O)[nH]c2cc1Nc1nc(-c2ccc(-c3ccccc3)cc2)cs1)C1CCCCC1	> 20	82	< 4.1
CN(c1cc2ncc(=O)[nH]c2cc1NC(=S)NC(=O)c1ccc(OC(F)(F)F)cc1)C1CCCCC1	2.33	6.47	2.78
CCN(CC)c1cc2ncc(=O)[nH]c2cc1Nc1nc(-c2ccccc2)cs1	1.27	22.8	17.9
CN(c1cc2c(cc1Nc1nc(-c3ccccc3)cs1)NC(=O)CS2)C1CCCCC1	> 20	13.8	< 0.69
CN(c1cc2ncc(=O)[nH]c2cc1NC(=N)NCc1ccc(Cl)cc1)C1CCCCC1	3.94	4.4	1.12
CN(c1cc2ncc(=O)[nH]c2cc1NC(=S)Nc1ccc(F)cc1)C1CCCCC1	> 20	64.3	< 3.2
CN(c1cc2ncc(=O)[nH]c2cc1NC(=S)NC(=O)c1ccccc1)C1CCCCC1	2.42	11.1	4.57
COc1ccc(CNC(=N)Nc2cc3[nH]c(=O)cnc3cc2N(C)C2CCCCC2)cc1	> 20	19.5	< 0.98
CN(c1cc2ncc(=O)[nH]c2cc1NC(=S)NC(=O)/C=C/c1ccccc1)C1CCCCC1	6.77	11	1.6
CN(C)c1cc2ncc(=O)[nH]c2cc1Nc1nc(-c2ccccc2)cs1	> 20	57.5	< 2.9
CN(c1cc2ncc(=O)[nH]c2cc1Nc1nc(-c2ccc(Cl)cc2)cs1)C1CCCCC1	5.39	16.7	3.1
Cc1ccsc1C(=O)NC(=S)Nc1cc2[nH]c(=O)cnc2cc1N(C)C1CCCCC1	3.27	12.6	3.84
Cc1nc2cc(N(C)C3CCCCC3)c(Nc3nc(-c4ccccc4)cs3)cc2[nH]c1=O	3.91	12.3	3.15
CN(c1cc2ncc(=O)[nH]c2cc1Nc1nc(-c2ccco2)cs1)C1CCCCC1	12.2	11.9	1
CN(c1cc2ncc(=O)[nH]c2cc1NC(=S)Nc1cccc(C(F)(F)F)c1)C1CCCCC1	> 20	78.4	< 3.9
CN(c1cc2c(cc1Nc1nc(-c3ccccc3)cs1)NC(=O)CO2)C1CCCCC1	15.4	17.5	1.1
CN(c1cc2ncc(=O)[nH]c2cc1Nc1nc(-c2cccc3ccccc23)cs1)C1CCCCC1	6.8	57.4	8.4
CN(c1cc2ncc(=O)[nH]c2cc1NC(=S)NC(=O)c1cccc2ccccc12)C1CCCCC1	5.48	9.98	1.82
O=c1cnc2cc(N3CCOCC3)c(Nc3nc(-c4ccccc4)cs3)cc2[nH]1	5.19	58.3	11.2
CN(c1cc2c(cc1Nc1nc(-c3ccccc3)cs1)[nH]c(=O)c1cccn12)C1CCCCC1	1.82	18	9.9
CN(c1cc2ncc(=O)[nH]c2cc1NC(=N)NCc1ccc(F)cc1)C1CCCCC1	12.8	10.2	0.8
CN(c1cc2ncc(=O)[nH]c2cc1Nc1nc(-c2cccs2)cs1)C1CCCCC1	> 20	71.3	< 3.6

SMILES	EC50 [1] [µM]	IC50 [2] [µM]	selectivity ratio [3]
CN(c1cc2ncc(=O)[nH]c2cc1Nc1nc(-c2ccc3c(c2)OCO3)cs1)C1CCCCC1	> 20	61.2	< 3.1
CN(c1cc2ncc(=O)[nH]c2cc1N1C(=O)CN(c2cccc3ccccc23)C1=S)C1CCCCC1	13.1	11.2	0.85
CCCN(CCC)c1cc2ncc(=O)[nH]c2cc1Nc1nc(-c2ccccc2)cs1	3.81	31.6	8.3
CN(c1cc2ncc(=O)[nH]c2cc1NC(=S)NC(=O)c1ccc(F)cc1)C1CCCCC1	2.97	11.4	3.8
CN1CCN(c2cc3ncc(=O)[nH]c3cc2Nc2nc(-c3ccccc3)cs2)CC1	4.59	10.2	2.2
CN(c1cc2ncc(=O)[nH]c2cc1Nc1nc(-c2ccc(C#N)cc2)cs1)C1CCCCC1	6.07	18.1	2.98
CSCCc1nc2cc(N(C)C3CCCCC3)c(Nc3nc(-c4ccccc4)cs3)cc2[nH]c1=O	> 20	86	< 4.3
CN(c1cc2ncc(=O)[nH]c2cc1NC(=N)NCc1cccc(C(F)(F)F)c1)C1CCCCC1	> 20	54	< 2.7
CN(c1cc2ncc(=O)[nH]c2cc1NC(=N)NCc1ccccn1)C1CCCCC1	> 20	48.6	< 2.4
CC(C)c1nc2cc(N(C)C3CCCCC3)c(Nc3nc(-c4ccccc4)cs3)cc2[nH]c1=O	8.62	67.4	7.8
CN(c1cc2ncc(=O)[nH]c2cc1NC(=O)Nc1ccccc1)C1CCCCC1	11.4	5.52	0.5
CN(c1cc2ncc(=O)[nH]c2cc1NC(=N)NCc1ccc(OC(F)(F)F)cc1)C1CCCCC1	3.97	3.7	0.9
CC(C)Cc1nc2cc(N(C)C3CCCCC3)c(Nc3nc(-c4ccccc4)cs3)cc2[nH]c1=O	4.19	33.3	7.9
CN(c1cc2ncc(=O)[nH]c2cc1Nc1nc2c(s1)Cc1ccccc1-2)C1CCCCC1	4.57	10.9	2.39
CN(c1cc2ncc(=O)[nH]c2cc1NC(=S)NC(=O)c1ccco1)C1CCCCC1	1.8	17.3	9.6
CN(c1cc2ncc(=O)[nH]c2cc1NC(=S)Nc1ccccc1)C1CCCCC1	> 20	49.6	< 2.8
CN(c1cc2ncc(=O)[nH]c2cc1Nc1nc(-c2ccc(F)cc2)cs1)C1CCCCC1	5.26	9.92	1.9
CN(c1cc2ncc(=O)[nH]c2cc1NC(=N)NCc1ccccc1)C1CCCCC1	11.4	9.94	0.87
COc1cc(C(=O)NC(=S)Nc2cc3[nH]c(=O)cnc3cc2N(C)C2CCCCC2)cc(OC)c1OC	5.16	15.9	3.1
CN(c1cc2ncc(=O)[nH]c2cc1Nc1nc(-c2cccnc2)cs1)C1CCCCC1	5.49	11.5	2.09
CN(c1cc2nc(Cc3ccccc3)c(=O)[nH]c2cc1Nc1nc(-c2ccccc2)cs1)C1CCCCC1	> 20	42	< 2.1
CN(c1ccccc1)c1cc2ncc(=O)[nH]c2cc1Nc1nc(-c2ccccc2)cs1	4.61	15.9	3.4
CN(c1cc2ncc(=O)[nH]c2cc1NC(=S)NC(=O)c1ccc(Cl)nc1)C1CCCCC1	16.4	34.5	2.1
